Measurements: ChEMBL document CHEMBL4715757, “Studies on the inhibition of sphingosine-1-phosphate lyase by stabilized reaction intermediates and stereodefined azido phosphates” (Eur J Med Chem, 2016)

Assays:
[1] = target: T1, Sphingosine-1-phosphate lyase 1 (Homo sapiens, UniProt O95470); assay: Inhibition of recombinant human S1PL using RBM13 as fluorogenic substrate incubated for 1 hr
T1 sequence (O95470 whole entry): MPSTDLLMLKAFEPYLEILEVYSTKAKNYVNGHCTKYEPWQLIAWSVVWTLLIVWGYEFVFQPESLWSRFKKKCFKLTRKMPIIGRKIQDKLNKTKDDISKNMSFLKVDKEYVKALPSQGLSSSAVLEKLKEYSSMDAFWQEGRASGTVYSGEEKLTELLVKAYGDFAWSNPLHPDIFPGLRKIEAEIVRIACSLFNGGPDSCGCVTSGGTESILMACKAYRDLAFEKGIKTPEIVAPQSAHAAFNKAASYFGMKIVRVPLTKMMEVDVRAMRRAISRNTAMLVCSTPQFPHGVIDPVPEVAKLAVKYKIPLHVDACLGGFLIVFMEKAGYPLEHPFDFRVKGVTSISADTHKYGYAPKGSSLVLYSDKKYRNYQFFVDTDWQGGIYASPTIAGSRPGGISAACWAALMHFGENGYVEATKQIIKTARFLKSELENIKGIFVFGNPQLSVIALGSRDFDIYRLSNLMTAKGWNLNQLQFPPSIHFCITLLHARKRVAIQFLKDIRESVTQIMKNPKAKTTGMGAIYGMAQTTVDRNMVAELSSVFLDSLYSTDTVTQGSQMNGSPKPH
Method in brief: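 Recombinant hS1PL at 3 µg/mL final in 100 mM HEPES pH 7.4 with 0.1 mM EDTA, 0.05% Triton X-100, 0.01% Pluronic F127 and 100 µM PLP. RBM13 at 125 µM final; 37 °C for 1 h. MeOH stop, then glycine-NaOH pH 10.6 for 20 min at 37 °C. Umbelliferone fluorescence at 355/460 nm, calibration curve. IC50 from % activity vs log[I].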

[2] = target: T1, Sphingosine-1-phosphate lyase 1; assay: Competitive inhibition of human S1PL using varying levels of RBM13 as substrate by Lineweaver-Burk plot analysis
[3] = Inhibition of recombinant full-length wild type Symbiobacterium thermophilum S1PL using RBM13 as fluorogenic substrate incubated for 1 hr
Method in brief: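 StS1PL, expressed and purified in-house, used at 25 µg/mL final. Buffer: 1 mM potassium phosphate pH 7.2 with 100 mM NaCl, 1 mM EDTA, 1 mM DTT and 10 µM PLP. RBM13 at 125 µM final; 37 °C for 1 h. Stopped with MeOH, then glycine-NaOH pH 10.6 for 20 min at 37 °C. Umbelliferone read at ex/em 355/460 nm against a calibration curve. IC50 fitted from % activity vs log[I].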

[4] = test system: Symbiobacterium thermophilum; assay: Inhibition of recombinant full-length wild type Symbiobacterium thermophilum S1PL at 250 uM using RBM13 as fluorogenic substrate incubated for 1 hr relative to control
[5] = target: T2, Sphingosine-1-phosphate lyase 1 (Homo sapiens) (UniProt O95470); assay: Inhibition of recombinant human S1PL at 250 uM using RBM13 as fluorogenic substrate incubated for 1 hr relative to control
T2 sequence (whole entry): T1 sequence (O95470 whole entry)

[6] = target: T3, Sphingosine-1-phosphate lyase 1 (Mus musculus, UniProt Q8R0X7); assay: Inhibition of mouse liver microsomal S1PL using S1P as substrate incubated for 20 mins by ESI-LC/MS analysis; format: microsomes, Microsome
T3 sequence (Q8R0X7 whole entry): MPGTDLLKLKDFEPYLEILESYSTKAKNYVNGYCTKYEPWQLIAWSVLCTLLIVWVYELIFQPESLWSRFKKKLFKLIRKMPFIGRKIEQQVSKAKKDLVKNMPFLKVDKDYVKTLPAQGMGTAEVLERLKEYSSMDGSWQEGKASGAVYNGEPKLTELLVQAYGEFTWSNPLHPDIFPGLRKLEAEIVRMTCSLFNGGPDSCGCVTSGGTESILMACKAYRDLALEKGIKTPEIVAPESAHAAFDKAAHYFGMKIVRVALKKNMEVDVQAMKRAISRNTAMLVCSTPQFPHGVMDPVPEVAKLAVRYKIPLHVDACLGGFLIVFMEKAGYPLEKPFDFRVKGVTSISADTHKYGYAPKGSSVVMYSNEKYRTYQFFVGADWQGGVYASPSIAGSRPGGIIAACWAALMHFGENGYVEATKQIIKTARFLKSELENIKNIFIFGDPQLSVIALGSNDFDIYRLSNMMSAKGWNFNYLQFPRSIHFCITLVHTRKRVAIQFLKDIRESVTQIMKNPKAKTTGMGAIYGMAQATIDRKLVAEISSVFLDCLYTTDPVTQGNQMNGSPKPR

Structure (SMILES)	IC50 [1]	Ki [2]	IC50 [3]	inhibition [4]	inhibition [5]	IC50 [6]
Cc1ncc(COP(=O)(O)O)c(CNCCOP(=O)(O)O)c1O				20%	20%	
CCCCCCCCCCCCC/C=C/[C@@H](O)[C@H](COP(=O)(O)O)NCc1c(COP(=O)(O)O)cnc(C)c1O	89 µM		53.4 µM			
CCCCCCCCCCCCCCC[C@@H](O)[C@H](COP(=O)(O)O)N=[N+]=[N-]	25.7 µM	19 µM	25 µM			
CCCCCCCCCCCCCCC[C@H](O)[C@@H](COP(=O)(O)O)N=[N+]=[N-]	10.8 µM	6.3 µM	25.7 µM			
CCCCCCCCc1ccc(CCC(N)(CO)CO)cc1 [FINGOLIMOD]						52.4 µM
CCCCCCCCCCCCCCC[C@@H](O)[C@H](COP(=O)(O)O)NCc1c(COP(=O)(O)O)cnc(C)c1O	81.1 µM		47 µM			

Other lines, results leading:

IC50 [1]	Ki [2]	IC50 [3]	inhibition [4]	inhibition [5]	IC50 [6]	Structure (SMILES)
5.2 µM	5.6 µM	13.8 µM				CCCCCCCCCCCCC/C=C/[C@H](O)[C@@H](COP(=O)(O)O)N=[N+]=[N-]
10.1 µM	9.1 µM	12.9 µM				CCCCCCCCCCCCC/C=C/[C@@H](O)[C@H](COP(=O)(O)O)N=[N+]=[N-]
28.8 µM	20.4 µM	16 µM				CCCCCCCCCCCCC/C=C/[C@H](O)[C@H](COP(=O)(O)O)N=[N+]=[N-]
28.3 µM	36.7 µM	24.3 µM				CCCCCCCCCCCCCCC[C@@H](O)[C@@H](COP(=O)(O)O)N=[N+]=[N-]
22.9 µM	17.5 µM	11.7 µM				CCCCCCCCCCCCC/C=C/[C@@H](O)[C@@H](COP(=O)(O)O)N=[N+]=[N-]
21.8 µM	16.4 µM	27.2 µM				CCCCCCCCCCCCCCC[C@H](O)[C@H](COP(=O)(O)O)N=[N+]=[N-]
